{"source": "PubChem BioAssay AID1217", "about": "(Sanford-Burnham Center for Chemical Genomics, 2008)", "note": "The whole screen tested about 190,000 compounds, of which about 1,300 (0.68%) were called active. The list comes from a sample in which actives are over-represented; it also holds similar structures and randomly drawn compounds. A number with no mark means an inactive call.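 The calls were made as follows: active = primary screen inhibition at 20 µM above a set limit (cut at about 50% in these data); inactive = the rest.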"}
{"system": "diaphorase (Clostridium kluyveri)", "assay": "diaphorase inhibitors and chemical oxidizers, primary screen, counter-screen for diaphorase-coupled primary assays, biochemical, uHTS, resorufin fluorescence (AID 1217);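 also: plate controls were DMSO with full reaction for no effect and wells lacking NADH for full effect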", "conditions": "diaphorase resazurin-to-resorufin fluorescence, NADH, 16 min; at 20 µM; stronger effect = higher value; bacterial (C. kluyveri) enzyme, not human", "outline": "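Test system: bacterial diaphorase enzyme (C. kluyveri); Quantity: 0.14 U/mL diaphorase, enzyme working solution; Times: reaction incubation of 16 min at room temperature; Measured by: fluorescence of resorufin formed from resazurin, Ex 544/Em 590 nm; Benchmarks: positive control minus NADH, DMSO neutral control.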"}
{"smiles": "CC(=O)Nc1ccc(OCC(=O)NCc2ccc(C)cc2)cc1", "inhibition": "11.1%"}
{"smiles": "O=C(C1CCN(S(=O)(=O)c2ccc(Br)s2)CC1)N1CCN(C2CCCCC2)CC1", "inhibition": "18.2%"}
{"smiles": "Cc1coc2c(O)cc3c(c12)OC1(N2CCCCC2)C(=O)NCCCC31", "note": "(stereo unspecified)", "inhibition": "56.1% (active)"}
{"smiles": "O=C(CCc1ccccc1)NNC(=O)c1ccc(Br)cc1", "inhibition": "-5.7%"}
{"smiles": "O=C(N1CCCCC1)N1CCN(C(=O)N2CCCCC2)CC1", "inhibition": "-5.4%"}
{"smiles": "Cc1c(CN2CCCC(C(=O)c3cccc(Cl)c3)C2)c(=O)n(-c2ccccc2)n1C", "note": "(stereo unspecified)", "inhibition": "15.1%"}
{"smiles": "CCCn1c(C)cc(C(=O)COC(=O)c2c(C)nn(-c3ccccc3)c2C)c1C", "inhibition": "18.9%"}
{"smiles": "C=CCOc1cccc(CNn2cn[nH]c2=S)c1", "inhibition": "14%"}
{"smiles": "CC(C)CC(=O)NC(=S)NNC(=O)c1cccc([N+](=O)[O-])c1", "inhibition": "58.7% (active)"}
{"smiles": "COc1ccc(-c2csc(Nc3ccc(O)cc3)n2)cc1", "inhibition": "-2.2%"}
{"smiles": "COc1ccc(S(=O)(=O)Nc2cccnc2)c(Cl)c1Cl", "inhibition": "77.2% (active)"}
{"smiles": "Cc1cccc(NC(=O)CSc2nnc(-c3ccco3)o2)c1", "inhibition": "9.8%"}
{"smiles": "CCc1ccc(N(CC(=O)Nc2sc3c(c2C(=O)OC)CCCC3)S(C)(=O)=O)cc1", "inhibition": "28.6%"}
{"smiles": "COC(=O)C1=C(C)NC(=O)CC1c1ccccc1OC", "note": "(stereo unspecified)", "inhibition": "6.8%"}
{"smiles": "Cc1cccc(Oc2c([N+](=O)[O-])c(=O)n(C)c3ccccc23)c1", "inhibition": "94.1% (active)"}
{"smiles": "COC(=O)c1ccc(CSc2nc3ccccc3c(=O)n2-c2cccc(OC)c2)o1", "inhibition": "39.9%"}
{"smiles": "O=C(CSc1ccc(-c2ccco2)nn1)NCc1ccc2c(c1)OCO2", "inhibition": "18.6%"}
{"smiles": "CCSC1=NCCN1S(=O)(=O)c1ccc(F)cc1", "inhibition": "-9.8%"}
{"smiles": "Cc1ccc(S(=O)(=O)CC(=O)Nc2c(C)n(C)n(-c3ccccc3)c2=O)cc1", "inhibition": "-0.5%"}
{"smiles": "O=C(CSc1ncn[nH]1)Nc1ccnc2ccccc12", "inhibition": "-2.2%"}
{"smiles": "COc1ccc(N2CCN(CCCNC(=O)C3CCN(S(=O)(=O)N4CCOCC4)CC3)CC2)cc1", "inhibition": "0.3%"}
{"smiles": "O=C(CN1CCOCC1)Nc1c(-c2ccccc2)c2cc(Br)ccc2[nH]c1=O", "inhibition": "12.8%"}
{"smiles": "COc1cccc(/C=N/Nc2ncc(C(F)(F)F)cc2Cl)c1O", "inhibition": "0%"}
{"smiles": "COc1ccc(C(=O)NC(=S)NNC(=O)CCc2ccccc2)cc1", "inhibition": "54% (active)"}
{"smiles": "CC(C)c1ccc(Nc2nnc(SCC(=O)c3nnc(-c4ccccc4)o3)s2)cc1", "inhibition": "18.8%"}
{"smiles": "CCN(CC)c1ccc(/C=N/Nc2nc(C)cc(C)n2)c(O)c1", "inhibition": "42.2%"}
{"smiles": "COc1cccc(CN(C)CC(=O)Nc2ccccc2C(=O)Nc2ccccc2)c1", "inhibition": "26.6%"}
{"smiles": "COc1ccc(CC(NC(C)=O)C(=O)NC2CCN(C(=O)c3ccc(OC)c(OC)c3)CC2)cc1OC", "note": "(stereo unspecified)", "inhibition": "10.9%"}
{"smiles": "O=C(COC(=O)/C=C/c1ccc(S(=O)(=O)N2CCCCCC2)cc1)NCc1ccccc1Cl", "inhibition": "7.9%"}
{"smiles": "CC(C)C(C)(C#N)NC(=O)CSc1nncn1-c1ccccc1", "note": "(stereo unspecified)", "inhibition": "12.5%"}
{"smiles": "NC(=O)c1sc2nc3c(c(-c4ccccc4)c2c1N)CCC3", "inhibition": "36.8%"}
{"smiles": "O=C(Nc1cc(N2CCOCC2)ncn1)NC1(C(F)(F)F)Oc2ccc(Cl)cc2O1", "note": "(stereo unspecified)", "inhibition": "62.6% (active)"}
{"smiles": "O=C(CCN1CCN(c2ccccc2)CC1)NNC(=S)Nc1ccccc1", "inhibition": "20.6%"}
{"smiles": "O=C(COc1ccc(Cl)cc1)NCc1nnc(SCC(=O)NCC2CCCO2)o1", "note": "(stereo unspecified)", "inhibition": "3.2%"}
{"smiles": "C[C@H](NC(=O)c1ccccc1Cl)C(=O)OCCOc1cccc(Cl)c1", "inhibition": "11.2%"}
{"smiles": "CCOC(=O)N1CCN(C(=O)Cc2ccc(-n3c(=S)[nH]c4ccccc4c3=O)cc2)CC1", "inhibition": "51.3% (active)"}
{"smiles": "CN(C)c1ccc(/C=N/Nc2cc(N3CCOCC3)nc(N3CCOCC3)n2)cc1", "inhibition": "58% (active)"}
{"smiles": "c1ccc(CSc2nnc(-c3ccco3)c(-c3ccco3)n2)cc1", "inhibition": "52.9% (active)"}
{"smiles": "Cc1ccc(S(=O)(=O)N/N=C\\c2cc3c(cc2[N+](=O)[O-])OCO3)cc1", "inhibition": "37.8%"}
{"smiles": "COc1cccc(OC)c1C(=O)NC(=S)Nc1ccc(N2CCOCC2)c(Cl)c1", "inhibition": "27.9%"}
{"smiles": "OC(COc1ccc(CN2CCSCC2)cc1)CN1CCCCC1", "note": "(stereo unspecified)", "inhibition": "6.8%"}
{"smiles": "Cc1ccccc1N/N=C/c1ccc(N2CCOCC2)cc1", "inhibition": "13.9%"}
{"smiles": "CCCCNC(=O)c1ccc(-n2c(=S)[nH]c3ccccc3c2=O)cc1", "inhibition": "6.2%"}
{"smiles": "Cc1ccc(NC(=O)c2sc3nc(N)c(C#N)cc3c2N)cc1", "inhibition": "18.4%"}
{"smiles": "CC(=O)NC1C(OCc2ccccc2)OC(COC(C)=O)C(OC(C)=O)C1OC(C)=O", "note": "(stereo unspecified)", "inhibition": "9%"}
{"smiles": "O=C(CN1C(=O)c2cccc3cccc1c23)Nc1ccccc1", "inhibition": "-6.4%"}
{"smiles": "N#CC1(NC(=O)COc2ccc3oc4ccccc4c3c2)CCCCC1", "inhibition": "-0.7%"}
{"smiles": "Cc1nc2sc(C(=O)c3ccccc3)c(N)c2c2c1CCCC2", "inhibition": "28.7%"}
{"smiles": "Cc1ccc2[nH]c(=O)c(-c3nc4c(C)cccn4c3NCc3ccco3)cc2c1", "inhibition": "51.5% (active)"}
{"smiles": "Cc1ccc(NC(=O)CSc2nnc(CNC(=O)c3ccccc3F)o2)cc1", "inhibition": "-12.4%"}
{"smiles": "CCCCCC(=O)NC(=S)NNC(=O)c1ccc([N+](=O)[O-])cc1", "inhibition": "54.7% (active)"}
{"smiles": "Cc1nc2ccccc2n1CC(=O)N/N=C/c1cccnc1", "inhibition": "8.6%"}
{"smiles": "C(=C\\c1ccccc1)/CSc1nnc(-c2cccnc2)n1Cc1ccco1", "inhibition": "53.4% (active)"}
{"smiles": "COCCN(C(=O)CCC(=O)Nc1nccs1)C(C(=O)NC(C)(C)C)c1ccc(Cl)cc1", "note": "(stereo unspecified)", "inhibition": "10.1%"}
{"smiles": "COc1ccc(/C=C/CN2CCN(Cc3ccc(C)cc3)C(CCO)C2)cc1", "note": "(stereo unspecified)", "inhibition": "7.2%"}
{"smiles": "COc1ccc(N2CCN(c3ccc([N+](=O)[O-])nc3)CC2)cc1", "inhibition": "-1%"}
{"smiles": "O=C(Oc1ccccc1)c1ccc2nccnc2c1", "inhibition": "6.5%"}
{"smiles": "CN1CCN(/N=C/c2ccc(-c3ccc([N+](=O)[O-])cc3)o2)CC1", "inhibition": "-3.7%"}
{"smiles": "Cn1c(=O)c([N+](=O)[O-])c(Oc2ccccc2)c2ccccc21", "inhibition": "82.2% (active)"}
{"smiles": "O=C(COC(=O)c1ccccc1SCC(=O)NC1CCCCC1)NC1CCCCC1", "inhibition": "3.2%"}
{"smiles": "O=C(CSc1nc2ccccc2[nH]1)Nc1nc(-c2ccccc2)c(-c2ccccc2)o1", "inhibition": "12.3%"}
